Reference: ChEMBL document CHEMBL1145581, “Design and synthesis of tetrahydroisoquinoline derivatives as potential multidrug resistance reversal agents in cancer” (Bioorg Med Chem Lett, 2008)
Calls of active or inactive are those of the source. The calls are words filed in the database; no cut-off is given here.

Assays:
P-gp (ABCB1) [1] = target: T1, P-gp (ABCB1) (Homo sapiens, UniProt P08183); assay: Inhibition of Pgp-mediated multidrug resistance activity in human MCF7/ADM cells assessed as Rh123 accumulation at 1 umol/L after 30 mins; format: cell-based; settings: probe Rh123
How it was run: (§1)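 MCF-7/ADM cells were maintained with ADM 1 µM and seeded at 4 × 10⁴/ml. They were preincubated 30 min in serum-free RPMI 1640, then given compound (1, 3, 10 µM final) for 30 min. Rh123 10 µM final was added for a further 60 min at 37 °C. After PBS washes and Triton X-100 lysis, intracellular fluorescence was read at ex 488/em 535 nm. Triplicate. Inhibitory ratio = (treated − control)/control × 100, background-corrected.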

[2] = Antitumor activity against human K562/A02 cells xenografted in nude mouse at 8 mg/kg; format: functional
How it was run: (§2)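 SCID nude mice received subcutaneous axillary inoculation of log-phase K562/A02 cells at 1 × 10⁷/ml. The cells were maintained in RPMI 1640 with 10% FCS and ADM 1 µg/ml final. When tumors reached a mean diameter of 0.4–0.6 cm, mice were randomized into groups of ten. Drug was given IV three times weekly, alongside adriamycin; vehicle controls were included. Endpoint was tumor weight. Inhibition ratio was calculated relative to the ADM-alone group.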

[3] = target: T2, ATP-dependent translocase ABCB1 (Rattus norvegicus, UniProt P43245); assay: Inhibition of Pgp-mediated multidrug resistance activity in rat RBMEC cells assessed as Rh123 accumulation at 3 umol/L after 90 mins; format: cell-based; settings: 1.5 h, 3 µM
How it was run: (§3)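 Primary rat brain microvascular endothelial cells were grown in DF with 20% FCS to a 90% confluent monolayer. They were preincubated 30 min in serum-free DF. Compound (1, 3, 10 µM final) and Rh123 5 µM final were then added for 90 min, with cells collected at different times. Washed cells were lysed with Triton X-100 and fluorescence read at 488/535 nm. Values were normalized to Coomassie protein. Duplicate, ≥3 experiments.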

[4] = target: T2, ATP-dependent translocase ABCB1; assay: Inhibition of Pgp-mediated multidrug resistance activity in rat RBMEC cells assessed as Rh123 accumulation at 10 umol/L after 90 mins; format: cell-based; settings: 1.5 h, 10 µM; how it was run: as §3
Rattus norvegicus [5] = assay: Toxicity in Sprague-Dawley rat assessed as ventricular fibrillation by measuring aconitine nitrate level at 2 mg.kg, iv by […]; format: organism-based, Cardiac ventricle; settings: in vivo
How it was run: (§4)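 SD rats were anesthetized with urethane 1.2 g/kg ip, and compound in normal saline was given via the femoral vein. Two minutes later, aconitine nitrate was infused IV at constant rate by peristaltic pump. The aconitine dose at onset of premature beats, sustained tachycardia or fibrillation was determined by […]. n = 3.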

[6] = Antitumor activity against human K562/A02 cells xenografted in nude mouse at 2 mg/kg; format: functional; how it was run: as §2
Aorta = assay: Toxicity in Sprague-Dawley rat aorta assessed as vascular contractile activity; format: tissue-based; settings: in vitro
How it was run: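 Aortic rings came from SD rats (250–350 g) and were kept at 37 °C under 95% O₂/5% CO₂. Isometric tension was recorded. After 60 min equilibration, rings were contracted with 20 or 80 mM KCl. Drug was then added in increasing concentrations until maximal relaxation. Relaxation was expressed as % of the KCl contraction.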

K562/A02 = assay: Decrease in membrane lipid fluidity in human K562/A02 cells at 10 umol/L; format: functional, cell-based
How it was run: (§5)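 K562 and K562/A02 cells were grown in RPMI 1640 with 10% FCS and seeded at 1 × 10⁵/ml. They were exposed to 1, 3 or 10 µM compound (final) for 24 h, then washed and labelled with 2 µM DPH for 30 min. After washing, cells were held 10 min at 25 °C. Fluorescence polarization P was read at ex 357.6/em 428.7 nm, with P inversely related to membrane fluidity. Duplicate, ≥3 experiments.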

P-gp (ABCB1) [7] = target: T1, P-gp (ABCB1); assay: Inhibition of Pgp-mediated multidrug resistance activity in human MCF7/ADM cells assessed as Rh123 accumulation at 3 umol/L after 30 mins; format: cell-based; settings: probe Rh123; how it was run: as §1
Rattus norvegicus [8] = assay: Toxicity in Sprague-Dawley rat assessed as ventricular permeature beat by measuring aconitine nitrate level at 2 mg.kg, iv by […]; format: organism-based, Cardiac ventricle; settings: in vivo
Rattus norvegicus [9] = assay: Toxicity in Sprague-Dawley rat assessed as ventricular sustained tachycardia by measuring aconitine nitrate level at 2 mg.kg, iv by […]; format: organism-based, Cardiac ventricle; settings: in vivo; how it was run: as §4
K562 = assay: Effect on membrane lipid fluidity in human K562 cells; format: functional, cell-based; how it was run: as §5
P-gp (ABCB1) [10] = target: T1, P-gp (ABCB1); assay: Inhibition of Pgp-mediated multidrug resistance activity in human MCF7/ADM cells assessed as Rh123 accumulation at 10 umol/L after 30 mins; format: cell-based; settings: probe Rh123; how it was run: as §1
[11] = target: T2, ATP-dependent translocase ABCB1; assay: Inhibition of Pgp-mediated multidrug resistance activity in rat RBMEC cells assessed as Rh123 accumulation at 1 umol/L after 90 mins; format: cell-based; settings: 1.5 h, 1 µM; how it was run: as §3
[12] = Antitumor activity against human K562/A02 cells xenografted in nude mouse assessed as tumor weight at 2 mg/kg; format: functional; how it was run: as §2

T2 sequence (P43245 whole entry): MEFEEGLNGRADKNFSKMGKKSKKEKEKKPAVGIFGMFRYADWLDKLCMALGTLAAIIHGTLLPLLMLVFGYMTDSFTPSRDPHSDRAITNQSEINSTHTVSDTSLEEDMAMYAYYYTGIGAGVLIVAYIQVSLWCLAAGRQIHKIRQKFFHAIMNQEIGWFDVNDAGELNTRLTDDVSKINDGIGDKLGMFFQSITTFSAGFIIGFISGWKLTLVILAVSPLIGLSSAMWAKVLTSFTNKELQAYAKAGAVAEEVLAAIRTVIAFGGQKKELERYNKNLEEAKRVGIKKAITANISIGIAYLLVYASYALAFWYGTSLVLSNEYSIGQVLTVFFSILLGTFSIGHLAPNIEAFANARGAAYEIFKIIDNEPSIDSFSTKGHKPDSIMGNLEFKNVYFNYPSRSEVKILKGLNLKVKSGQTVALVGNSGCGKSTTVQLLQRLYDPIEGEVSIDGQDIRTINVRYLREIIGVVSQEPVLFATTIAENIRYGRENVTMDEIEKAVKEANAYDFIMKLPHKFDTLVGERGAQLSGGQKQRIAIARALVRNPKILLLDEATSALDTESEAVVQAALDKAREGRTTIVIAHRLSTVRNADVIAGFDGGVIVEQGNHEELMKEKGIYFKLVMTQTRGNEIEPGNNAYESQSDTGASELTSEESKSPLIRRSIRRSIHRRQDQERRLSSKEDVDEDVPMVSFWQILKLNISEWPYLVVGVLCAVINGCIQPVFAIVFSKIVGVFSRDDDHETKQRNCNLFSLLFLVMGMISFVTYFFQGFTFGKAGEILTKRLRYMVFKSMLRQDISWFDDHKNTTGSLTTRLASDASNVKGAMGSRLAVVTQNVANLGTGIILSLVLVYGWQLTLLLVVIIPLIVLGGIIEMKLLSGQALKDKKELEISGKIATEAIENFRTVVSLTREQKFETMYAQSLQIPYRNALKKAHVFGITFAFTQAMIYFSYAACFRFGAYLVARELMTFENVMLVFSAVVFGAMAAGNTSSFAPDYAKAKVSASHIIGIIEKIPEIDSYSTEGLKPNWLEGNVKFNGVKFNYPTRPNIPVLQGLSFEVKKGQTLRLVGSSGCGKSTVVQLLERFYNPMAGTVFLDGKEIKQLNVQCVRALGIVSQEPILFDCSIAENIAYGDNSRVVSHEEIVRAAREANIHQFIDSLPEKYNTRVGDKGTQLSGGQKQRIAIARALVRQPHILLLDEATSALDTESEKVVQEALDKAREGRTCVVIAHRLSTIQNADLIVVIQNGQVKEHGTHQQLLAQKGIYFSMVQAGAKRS
T1 sequence (P08183 whole entry): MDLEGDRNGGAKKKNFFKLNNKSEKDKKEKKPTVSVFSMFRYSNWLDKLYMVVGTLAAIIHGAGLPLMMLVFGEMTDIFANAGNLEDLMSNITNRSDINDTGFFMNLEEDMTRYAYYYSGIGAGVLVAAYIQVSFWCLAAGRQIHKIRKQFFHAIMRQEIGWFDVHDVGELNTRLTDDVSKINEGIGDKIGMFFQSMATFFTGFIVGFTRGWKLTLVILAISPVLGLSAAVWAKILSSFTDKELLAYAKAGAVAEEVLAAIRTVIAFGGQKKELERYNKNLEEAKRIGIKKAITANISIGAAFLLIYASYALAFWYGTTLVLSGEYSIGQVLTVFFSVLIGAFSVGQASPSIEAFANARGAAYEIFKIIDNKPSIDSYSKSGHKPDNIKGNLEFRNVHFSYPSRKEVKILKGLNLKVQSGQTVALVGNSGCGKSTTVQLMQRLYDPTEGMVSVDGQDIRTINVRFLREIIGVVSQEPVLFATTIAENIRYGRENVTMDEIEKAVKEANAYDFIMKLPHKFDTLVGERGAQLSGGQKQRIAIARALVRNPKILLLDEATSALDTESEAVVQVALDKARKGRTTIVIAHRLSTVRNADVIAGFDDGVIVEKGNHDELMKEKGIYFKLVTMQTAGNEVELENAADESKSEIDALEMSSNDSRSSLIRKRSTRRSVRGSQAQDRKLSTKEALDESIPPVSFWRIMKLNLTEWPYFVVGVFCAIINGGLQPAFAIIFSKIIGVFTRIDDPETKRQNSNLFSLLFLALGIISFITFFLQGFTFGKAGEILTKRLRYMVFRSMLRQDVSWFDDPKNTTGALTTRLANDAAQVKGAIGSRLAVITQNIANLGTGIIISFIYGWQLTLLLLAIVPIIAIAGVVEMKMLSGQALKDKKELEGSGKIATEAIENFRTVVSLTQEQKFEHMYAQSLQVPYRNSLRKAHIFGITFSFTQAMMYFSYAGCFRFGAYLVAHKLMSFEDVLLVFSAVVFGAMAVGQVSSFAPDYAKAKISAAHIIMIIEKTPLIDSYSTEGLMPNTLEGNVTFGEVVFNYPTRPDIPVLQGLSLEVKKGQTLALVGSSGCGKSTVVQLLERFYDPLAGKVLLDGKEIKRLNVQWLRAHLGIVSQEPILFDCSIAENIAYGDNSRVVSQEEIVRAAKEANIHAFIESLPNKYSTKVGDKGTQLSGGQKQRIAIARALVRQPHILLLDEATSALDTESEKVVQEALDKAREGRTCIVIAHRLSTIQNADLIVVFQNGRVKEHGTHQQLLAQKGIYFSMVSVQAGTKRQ

inhibition at 0.5 h, 1 µM (P-gp (ABCB1) [1]) [%] | Activity [3] | Activity [4] | inhibition at 0.5 h, 3 µM (P-gp (ABCB1) [7]) [%] | inhibition at 0.5 h, 10 µM (P-gp (ABCB1) [10]) [%] | Activity [11] | Structure (SMILES) | inhibition in vivo at 8 mg/kg [2] [%] | Activity (Rattus norvegicus [5]) [µg/kg] | inhibition in vivo at 2 mg/kg [6] [%] | Activity (Aorta) | Activity (K562/A02) | Activity (Rattus norvegicus [8]) [µg/kg] | Activity (Rattus norvegicus [9]) [µg/kg] | Activity (K562) | Activity [12] [g]
35.2 | Active | Active | 60.5 | 69.3 | Active | CCCCCCCCN/C(=N/C#N)N1CCc2cc(OC)c(OC)cc2C1Cc1ccc(OC)c(OC)c1 (stereo unspecified) | -59.5 | 31.5 | -62.2 | Not Active | Active | 22.4 | 26.7 | inactive | 
 |  | Active |  | 98.7 |  | COc1ccc(CCN(C)CCCC(C#N)(c2ccc(OC)c(OC)c2)C(C)C)cc1OC (stereo unspecified) [VERAPAMIL] | -66.4 | 55 |  |  |  |  | 44 | inactive | 
 |  |  |  |  |  | COc1cccc2c1C(=O)c1c(O)c3c(c(O)c1C2=O)C[C@@](O)(C(=O)CO)C[C@@H]3O[C@H]1C[C@H](N)[C@H](O)[C@H](C)O1 [DOXORUBICIN] |  |  |  |  |  |  |  |  | 2.17
